19 compounds from ChEMBL document CHEMBL2384903, “Highly efficient biocompatible neuroprotectants with dual activity as antioxidants and P2Y receptor agonists” (J Med Chem, 2013) can be followed below.

What is called EC50 is the concentration giving half of the maximal effect. The term IC50 denotes the point on the concentration scale where inhibition reaches its midpoint.

The target of data set [1] is P2Y purinoceptor 1 (Homo sapiens, UniProt P47900). The data set is described as follows: Agonist activity at human GFP-tagged P2Y1R transfected in human 1321N1 cells assessed as induction of intracellular calcium mobilization by fluorescence assay. In kind it is functional, cell-based. For orientation: Calcium flux is commonly read through the fluorescence of an indicator in the cells.

Data set [2] can be described thus: Metabolic stability in human serum assessed as compound remaining at 0.1 mg after 6 hrs by HPLC analysis. In kind it is ADME, cell-free. Particulars: read-out: Stability; call rule not given here. The procedure, abridged:
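0.1 mg compound in water was mixed with human blood serum and RPMI-1640 medium (1:3 serum:medium) and incubated at 37 °C for 0−24 h. Remaining intact nucleotide was quantified from the change in its HPLC peak integration over time.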

Data set [3] concerns PC-12. The data set can be described thus: Antioxidant activity in rat PC12 cells assessed as inhibition of Fe2+-induced ROS production after 1 hr by DCFH-DA staining-based fluorometric analysis. Particulars: Rattus norvegicus, PC-12, 1 h; read-out: IC50. In kind it is functional, cell-based. The procedure, abridged: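 PC12 cells grown in DMEM, seeded 24 h. Loaded with DCFH-DA (ethanol stock diluted 100-fold in PBS) for 20 min, then probe removed. Nucleotides added at final 0.2–200 μM, and oxidation started with FeSO4 at final 0.16 μM. Fluorescence at 485/530 nm read during 1 h at 37 °C. […] Mean ± SD of two experiments.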

Data set [4] is described as follows: Antioxidant activity assessed as free radical scavenging activity after 7 mins by ABTS radical cation decolorization assay. In kind it is functional. The gist of the method: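 ABTS•+ is made from 7 mM ABTS and 2.45 mM persulfate (final), left in the dark at RT for 12–16 h, then diluted in water pH 7.4 to A734 0.80. It is mixed with compound or Trolox standard (final 0–60 μM), and A734 is read at exactly 7 min. Percent inhibition is plotted against concentration, with solvent blanks. Each run is done at least three times, in triplicate.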

Data set [5] is described as follows: Antioxidant activity assessed as inhibiton of Fe2+-induced Fenton reaction-mediated hydroxyl radical formation from H2O2 measured for 150 secs by ESR analysis in presence of DMPO. In kind it is functional. The gist of the method:
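Spin-trap ESR run at room temperature, final volume 100 μL. 5–500 μM compound is combined with ammonium iron(II) sulfate (1 mM stock) and Tris pH 7.4. After 30 s mixing, DMPO (100 mM stock) and H2O2 (100 mM stock) are added, with final pH 7.2–7.4. Spectrum is recorded 150 s after H2O2 at 9.76 GHz, 6.35 mW. Mean ± SD of three experiments.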

Data set [6] concerns the target T1, P2Y purinoceptor 11 (Homo sapiens, UniProt Q96G91).
T1 sequence (Q96G91 whole entry): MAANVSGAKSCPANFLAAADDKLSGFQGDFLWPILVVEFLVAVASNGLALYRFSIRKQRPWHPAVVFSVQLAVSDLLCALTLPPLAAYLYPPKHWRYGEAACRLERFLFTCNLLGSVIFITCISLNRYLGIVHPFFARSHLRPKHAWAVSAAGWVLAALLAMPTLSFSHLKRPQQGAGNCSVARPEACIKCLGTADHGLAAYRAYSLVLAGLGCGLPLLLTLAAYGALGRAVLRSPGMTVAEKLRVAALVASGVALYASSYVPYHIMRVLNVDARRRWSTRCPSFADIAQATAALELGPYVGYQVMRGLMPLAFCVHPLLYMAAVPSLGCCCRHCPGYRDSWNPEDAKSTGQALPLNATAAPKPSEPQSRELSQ
The data set is described as follows: Agonist activity at human GFP-tagged P2Y11R transfected in human 1321N1 cells assessed as induction of intracellular calcium mobilization by fluorescence assay. In kind it is functional, cell-based.

The test system of data set [7] is PC-12. The data set is described as follows: Cytotoxicity against rat PC12 cells assessed as cell viability up to 200 uM after 48 hrs by MTT assay. In kind it is cell-based. Particulars: pc-12, 48 h. The procedure, abridged: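 PC12 cells were exposed to compounds at various concentrations up to 200 μM for 48 h, and viability was measured by MTT assay.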
Data set [8] is described as follows: Neuroprotective activity in rat primary cortical neurons assessed as decrease in FeSO4-induced oxidative stress measured cell viability after 24 hrs by MTT assay. In kind it is functional, cell-based. Particulars: Cerebral cortex neuron. The gist of the method:
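Cortical neurons came from 1-day-old rat brain, were trypsin-dissociated and plated on polyornithine. They were grown in serum-free DMEM/F12 with B-27, then Ara-C treated for 48 h. Cells were treated with 0.01−5 μM nucleotide before FeSO4 (3 μM final) for 24 h. MTT 1 mg/mL was applied for 2 h at 37 °C, formazan dissolved in DMSO, absorbance read at 550 nm. Viability was expressed relative to vehicle control, mean ± SD of three independent experiments in triplicate.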
A general note: Tetrazolium assays rely on reduction of a dye to a coloured formazan, in cell work by metabolically active cells.

Data set [9] is filed under the species Homo sapiens. The data set can be described thus: Selectivity ratio of EC50 for human GFP-tagged P2Y11R to EC50 for human GFP-tagged P2Y1R. The gist of the method: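 1321N1 astrocytoma cells stably expressing human P2Y1-GFP or P2Y11-GFP were loaded with 2 μM fura-2 AM plus 0.02% pluronic acid in HEPES-buffered saline pH 7.4 for 30 min at 37 °C. They were then superfused at 37 °C with graded agonist concentrations. [Ca2+]i was read as the F340/F380 ratio (510 nm emission) in GFP-positive cells, at least 40 cells per point. EC50 came from concentration–response curves, n = 3.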

In data set [10] the target is P2Y purinoceptor 1 (Rattus norvegicus, UniProt P49651). The data set is described as follows: Agonist activity at rat brain P2Y1R transfected in HEK293 cells assessed as induction of intracellular calcium mobilization by fluorescence assay. In kind it is functional, cell-based.
Data set [11] can be described thus: Antioxidant activity assessed as inhibiton of Fe2+-induced Fenton reaction-mediated hydroxyl radical formation from H2O2 relative to trolox. In kind it is functional. The procedure, abridged: (§1)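 Fe(II)-H2O2 hydroxyl radical assay read by ESR with DMPO spin trap. Ammonium iron(II) sulfate (1 mM, stock) was added to 5−500 μM test compound, then 1 mM Tris pH 7.4. After 30 s mixing, DMPO then H2O2 were added. Final pH 7.2−7.4, 100 μL total, room temperature. Spectrum recorded 150 s after H2O2. IC50 given as mean ± SD of three experiments.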

Data set [12] can be described thus: Antioxidant activity assessed as inhibiton of Fe2+-induced Fenton reaction-mediated hydroxyl radical formation from H2O2 relative to ATP. In kind it is functional. The gist of the method:
as §1

Some results are limits rather than exact numbers.

Chain of P2Y purinoceptor 1 (Homo sapiens, UniProt P47900) (P47900 whole entry): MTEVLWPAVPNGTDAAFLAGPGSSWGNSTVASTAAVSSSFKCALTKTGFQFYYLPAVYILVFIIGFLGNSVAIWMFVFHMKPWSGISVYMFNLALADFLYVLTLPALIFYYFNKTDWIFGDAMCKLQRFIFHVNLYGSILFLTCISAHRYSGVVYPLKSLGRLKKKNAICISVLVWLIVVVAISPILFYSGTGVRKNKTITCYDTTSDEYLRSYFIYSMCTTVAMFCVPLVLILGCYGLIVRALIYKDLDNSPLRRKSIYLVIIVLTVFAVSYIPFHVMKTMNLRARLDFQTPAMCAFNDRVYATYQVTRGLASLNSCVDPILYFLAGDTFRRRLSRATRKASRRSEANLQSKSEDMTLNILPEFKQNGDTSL
Chain of P2Y purinoceptor 1 (Rattus norvegicus, UniProt P49651) (P49651 whole entry): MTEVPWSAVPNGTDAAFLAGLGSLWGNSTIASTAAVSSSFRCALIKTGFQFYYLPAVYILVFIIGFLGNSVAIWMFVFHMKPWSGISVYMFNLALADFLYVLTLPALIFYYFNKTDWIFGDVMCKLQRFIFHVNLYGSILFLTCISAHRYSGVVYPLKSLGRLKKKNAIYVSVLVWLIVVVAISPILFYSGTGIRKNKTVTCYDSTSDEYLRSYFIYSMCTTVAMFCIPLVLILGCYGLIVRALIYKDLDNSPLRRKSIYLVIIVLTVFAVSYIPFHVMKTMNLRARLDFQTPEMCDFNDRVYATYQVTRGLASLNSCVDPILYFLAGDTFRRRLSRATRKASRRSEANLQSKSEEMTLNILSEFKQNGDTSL

For `Nc1ncnc2c1ncn2[C@@H]1O[C@H](COP(=O)(O)OP(=O)(O)O)[C@@H](O)[C@H]1O` [ADENOSINE DIPHOSPHATE], the concentration giving a half-maximal response (EC50) stood at 0.024 µM in [1] and 1.7 µM in data set [6] (read-out: EC50). Moreover, the remaining at 6 h in data set [2] was 32%. In addition, the IC50 in [3] was determined as 21 µM; in [4] it was 30 µM; in data set [5] it was 170 µM.
With `B[P@@](=O)(OC[C@H]1O[C@@H](n2cnc3c(N)ncnc32)[C@H](O)[C@@H]1O)OP(=O)(O)OP(=O)(O)OP(=O)(O)OP(=O)(O)OC[C@H]1O[C@@H](n2cnc3c(N)ncnc32)[C@H](O)[C@@H]1O`, the EC50 is 0.2 µM in data set [1] and “Not Active” in [6] (1321-n1). The concentration for half-maximal inhibition (IC50) in data set [3] was 0.4 µM; in [4], over 60 µM; in [5], 59 µM.
For the compound `BP(=O)(OC[C@H]1O[C@@H](n2cnc3c(N)nc(Cl)nc32)[C@H](O)[C@@H]1O)OP(=O)(O)O` (stereo not given in full), in data set [7], the Activity result is “Non-toxic”.
The same measure, in the same setting: the result for `[BH3-]P(=O)(OC[C@H]1O[C@@H](n2cnc3c(N)nc(Cl)nc32)[C@H](O)[C@@H]1O)OP(=O)([O-])C(Cl)(Cl)P(=O)([O-])[O-].[Na+].[Na+].[Na+].[Na+]` (stereo not given in full) reads “Non-toxic”.
For `Cc1c(C)c2c(c(C)c1O)CCC(C)(C(=O)O)O2` (stereo not given) [TROLOX], the results for the IC50 in data set [3] and in [4] were 20 µM and 18 µM, respectively.
As to `O=C(O)CN(CCN(CC(=O)O)CC(=O)O)CC(=O)O` [EDETIC ACID], the IC50 in [5] is 54 µM.
As to `Nc1ncnc2c1ncn2[C@@H]1O[C@H](COP(=O)(O)OP(=O)(O)OP(=O)(O)OP(=O)(O)OP(=O)(O)OC[C@H]2O[C@@H](n3cnc4c(N)ncnc43)[C@H](O)[C@@H]2O)[C@@H](O)[C@H]1O`, the concentration for a half-maximal effect (EC50) in [1] was determined as 0.76 µM. Further, the half-maximal inhibitory concentration (IC50) in [3] is 29 µM; in data set [4], over 60 µM; in data set [5], 75 µM.
Turning to `CSc1nc(N)c2ncn([C@@H]3O[C@H](COP(=O)(O)OP(=O)(O)O)[C@H](O)[C@H]3OC(=O)c3ccccc3)c2n1`, in data set [6] (read-out: EC50), the EC50 stood at 1.5 µM.
Consider `B[P@](=O)(OC[C@H]1O[C@@H](n2cnc3c(N)nc(Cl)nc32)[C@H](O)[C@@H]1O)OP(=O)(O)O`, for which the EC50 worked out at 0.6 µM in [1], 0.4 µM in [8] and 1 µM in data set [6] (read-out: EC50). For the same compound, the IC50 in [3] turned out to be 0.2 µM; in data set [4] it was 39 µM; in data set [5] it was 120 µM. For the same compound, the Ratio EC50 in data set [9] is under 530.
With `B[P@](=O)(OC[C@H]1O[C@@H](n2cnc3c(N)nc(Cl)nc32)[C@H](O)[C@@H]1O)OP(=O)(O)OP(=O)(O)O`, in [1], the EC50 was 2.5 µM. In addition, the IC50 was 2.6 µM in [3], 24 µM in data set [4] and 36 µM in [5].
Take `B[P@@](=O)(OC[C@H]1O[C@@H](n2cnc3c(N)nc(Cl)nc32)[C@H](O)[C@@H]1O)OP(=O)(O)C(Cl)(Cl)P(=O)(O)O`: the EC50 in data set [1] was 0.15 µM; in [6] (read-out: EC50) it was 1.4 µM. Moreover, the IC50 was determined as 0.18 µM in data set [3], 24 µM in [4] and 131 µM in data set [5].
On the same counts, the results for `B[P@](=O)(OC[C@H]1O[C@@H](n2cnc3c(N)nc(Cl)nc32)[C@H](O)[C@@H]1O)OP(=O)(O)C(Cl)(Cl)P(=O)(O)O` are 0.95 µM, 0.13 µM, 0.19 µM, 27 µM and 60 µM.
On the same counts, the results for `B[P@](=O)(OC[C@H]1O[C@@H](n2cnc3c(N)ncnc32)[C@H](O)[C@@H]1O)OP(=O)(O)O` are 13 µM, 2.9 µM, 1 µM, 24 µM and 41 µM.
As to `[BH3-][P@@](=O)(OC[C@H]1O[C@@H](n2cnc3c(N)ncnc32)[C@H](O)[C@@H]1O)OP(=O)([O-])[O-].[Na+].[Na+].[Na+]`, the EC50 in data set [1] was 0.3 µM; in [6] (1321-n1), “Not Active”. Besides, the remaining at 6 h in [2] was found to be 56%. Further, the results for the IC50 in data set [3], in data set [4] and in data set [5] were 1 µM, 26 µM and 47 µM, respectively.
In the case of `B[P@@](=O)(OC[C@H]1O[C@@H](n2cnc3c(N)nc(Cl)nc32)[C@H](O)[C@@H]1O)OP(=O)(O)OP(=O)(O)O`, the EC50 was determined as 0.074 µM in data set [1] and 0.0045 µM in data set [10]. In addition, the IC50 in [3] is 1 µM; in data set [4], 23 µM; in [5], 66 µM.
With `Nc1ncnc2c1ncn2[C@@H]1O[C@H](COP(=O)(O)OP(=O)(O)OP(O)(O)=S)[C@@H](O)[C@H]1O`, the values for the fold change (FC) in data set [11] and in [12] were 20 and 100, respectively.
Regarding `BP(=O)(OP(=O)(O)OP(=O)(O)OC[C@H]1O[C@@H](n2cnc3c(N)ncnc32)[C@H](O)[C@@H]1O)OP(=O)(O)OP(=O)(O)OC[C@H]1O[C@@H](n2cnc3c(N)ncnc32)[C@H](O)[C@@H]1O`, in data set [1], the EC50 was 1.2 µM. Also, the IC50 was 5 µM in [3], 61 µM in data set [4] and 161 µM in data set [5].
On to `B[P@](=O)(OC[C@H]1O[C@@H](n2cnc3c(N)ncnc32)[C@H](O)[C@@H]1O)OP(=O)(O)OP(=O)(O)OP(=O)(O)OP(=O)(O)OC[C@H]1O[C@@H](n2cnc3c(N)ncnc32)[C@H](O)[C@@H]1O`, for which the EC50 in [1] was 3 µM; in data set [6] (1321-n1) it was “Not Active”. For the same compound, the values for the IC50 in data set [3], in data set [4] and in data set [5] were 1.2 µM, over 60 µM and 47 µM, respectively.
On to `[BH3-]P(=O)(OC[C@H]1O[C@@H](n2cnc3c(N)ncnc32)[C@H](O)[C@@H]1O)OP(=O)([O-])OP(=O)([O-])OP(=O)([O-])OP(=O)([O-])OC[C@H]1O[C@@H](n2cnc3c(N)ncnc32)[C@H](O)[C@@H]1O.[Na+].[Na+].[Na+].[Na+].[Na+]` (stereo not given in full), for which the Activity result in [7] was “Non-toxic”.
